Results as given in ChEMBL document CHEMBL3627716, “Structure-activity relationship studies of the lipophilic tail region of sphingosine kinase 2 inhibitors” (Bioorg Med Chem Lett, 2015).

Assays:
[1] = target: T1, Sphingosine kinase 2 (Mus musculus) (UniProt Q9JIA7); assay: Inhibition of mouse recombinant SphK2 assessed as remaining enzyme activity at 10 uM using gamma[32P]ATP incubated for 20 mins by liquid scintillation counting method
T1 sequence (whole entry): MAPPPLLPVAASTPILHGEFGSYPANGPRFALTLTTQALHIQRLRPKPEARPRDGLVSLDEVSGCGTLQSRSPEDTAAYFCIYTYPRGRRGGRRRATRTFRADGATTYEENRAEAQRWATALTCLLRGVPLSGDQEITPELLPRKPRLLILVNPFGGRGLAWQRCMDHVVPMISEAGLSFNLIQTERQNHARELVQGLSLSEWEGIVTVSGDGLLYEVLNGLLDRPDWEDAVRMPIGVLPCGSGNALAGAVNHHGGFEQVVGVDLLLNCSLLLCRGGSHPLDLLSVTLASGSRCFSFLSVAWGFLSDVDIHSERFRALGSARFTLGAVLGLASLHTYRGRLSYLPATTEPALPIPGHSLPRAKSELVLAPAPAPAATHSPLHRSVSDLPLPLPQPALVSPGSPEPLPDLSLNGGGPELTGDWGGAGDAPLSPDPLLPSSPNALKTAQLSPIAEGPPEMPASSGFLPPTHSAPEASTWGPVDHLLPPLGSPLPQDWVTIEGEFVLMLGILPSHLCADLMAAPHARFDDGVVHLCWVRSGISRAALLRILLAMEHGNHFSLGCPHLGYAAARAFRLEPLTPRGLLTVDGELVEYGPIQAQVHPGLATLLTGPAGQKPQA
In short: (§1)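 Cell lysate containing recombinant mouse SphK2 incubated with sphingosine and γ-[³²P]ATP, with or without inhibitor, 20 min. Reactions extracted, ³²P-S1P separated by TLC and counted by liquid scintillation. Activity reported as ³²P-S1P formed; screened at 10 μM, with some compounds also assayed at 1 μM. Each value is the mean of two experiments.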

[2] = target: T1, Sphingosine kinase 2 (Mus musculus); assay: Inhibition of mouse recombinant SphK2 assessed as remaining enzyme activity at 1 uM using gamma[32P]ATP incubated for 20 mins by liquid scintillation counting method; in short: as §1

Activity [1] [%] | Activity [2] [%] | Compound
87 | – | N=C(N)N1CCC[C@H]1c1nc(-c2ccc(N3CCN(C(=O)C45CC6CC(CC(C6)C4)C5)CC3)cc2)no1
86 | – | N=C(N)N1CCC[C@H]1c1nc(-c2ccc(N3CCN(C(=O)Cc4ccccc4)CC3)cc2)no1
90 | – | CN1CCN(c2ccc(-c3noc([C@@H]4CCN4C(=N)N)n3)cc2)CC1
94 | – | N=C(N)N1CC[C@H]1c1nc(-c2ccc(N3CCOCC3)cc2)no1
91 | – | N=C(N)N1CC[C@H]1c1nc(-c2ccc(-c3ccccc3)cc2)no1
88 | – | N=C(N)N1CCC[C@H]1c1nc(-c2ccc(CS(=O)(=O)c3ccccc3)cc2)no1
70 | – | N=C(N)N1CCC[C@H]1c1nc(-c2ccc(CCc3ccccc3)cc2)no1
90 | – | CC(C)CC(=O)N1CCN(c2ccc(-c3noc([C@@H]4CCCN4C(=N)N)n3)cc2)CC1
63 | – | N=C(N)N1CCC[C@H]1c1nc(-c2ccc(I)cc2)no1

More lines, now with the values behind:

Compound | Activity [1] [%] | Activity [2] [%]
N=C(N)N1CCC[C@H]1c1nc(-c2ccc(N3CCN(Cc4ccccc4)CC3)cc2)no1 | 89 | –
CCCCCCCCCCCCc1ccc(-c2noc([C@@H]3CCCN3C(=N)N)n2)cc1 | 15 | 56
CCCCCCCCc1ccc(-c2noc([C@@H]3CCCN3C(=N)N)n2)cc1 | 9 | 44
CCCCCCCCc1noc([C@@H]2CCCN2C(=N)N)n1 | 88 | –
CCCCCCCCCCCCc1noc([C@@H]2CCCN2C(=N)N)n1 | 57 | –
CCOCc1cc(C)cc(Cc2ccc(-c3noc([C@@H]4CCCN4C(=N)N)n3)cc2)c1 | 46 | 99
CCCCCCCCCCc1ccc(-c2noc([C@@H]3CCN3C(=N)N)n2)cc1 | 12 | –
CCCCCCCCCCCCCCc1ccc(-c2noc([C@@H]3CCCN3C(=N)N)n2)cc1 | 16 | 52
CCCCCCCCCCCCCCCCc1noc([C@@H]2CCCN2C(=N)N)n1 | 52 | –
CCCCCCc1ccc(-c2noc([C@@H]3CCCN3C(=N)N)n2)cc1 | 35 | 76
CCCCCCCCCCc1ccc(-c2noc([C@@H]3CCCN3C(=N)N)n2)cc1 | 9 | 46
CCCCCCc1ccc(-c2noc([C@@H]3CCN3C(=N)N)n2)cc1 | 45 | 86
